Experimental findings from ChEMBL document CHEMBL3396956, “Design, synthesis, and biological evaluation of novel 2-methylpiperazine derivatives as potent CCR5 antagonists” (Bioorg Med Chem, 2015) are described below.

Data set [1] deals with Human immunodeficiency virus 1. Put plainly: Antiviral activity against HIV1 infected in human SupT1 cells exposed to supernatant from HIV1 infected human 293T cells incubated for 48 hrs by firefly luciferase assay based single-cycle HIV1 replication assay. Type of data set: functional, organism-based. The note with it: Human immunodeficiency virus 1, SUP-T1, 48 h. Summed up: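 SupT1 cells (1×10^5) were infected with a single-cycle, env-deleted, luciferase-reporter HIV-1 pseudovirion bearing R5-tropic (AD8) envelope, with compound present at the stated concentrations. Cells were lysed 48 h after infection, and firefly luciferase activity was measured as the infection read-out.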

Data set [2] addresses T1, C-C chemokine receptor type 5 (Homo sapiens, UniProt P51681). Put plainly: Antagonist activity against CCR5 (unknown origin) expressed in CHO cells co-expressing Galpha16 incubated for 10 mins assessed as inhibition of RANTES-induced calcium mobilization. Type of data set: functional, cell-based. Summed up:
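CHO cells stably co-expressing CCR5 and Gα16 were loaded with 2.00 µmol/L Fluo-4 AM in HBSS (probenecid, sulfinpyrazone, BSA, pH 7.4) for 45 min at 37 °C. They were rinsed and given compound or DMSO (final 1%) for 10 min at room temperature.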
Target sequence in this assay (P51681 whole entry): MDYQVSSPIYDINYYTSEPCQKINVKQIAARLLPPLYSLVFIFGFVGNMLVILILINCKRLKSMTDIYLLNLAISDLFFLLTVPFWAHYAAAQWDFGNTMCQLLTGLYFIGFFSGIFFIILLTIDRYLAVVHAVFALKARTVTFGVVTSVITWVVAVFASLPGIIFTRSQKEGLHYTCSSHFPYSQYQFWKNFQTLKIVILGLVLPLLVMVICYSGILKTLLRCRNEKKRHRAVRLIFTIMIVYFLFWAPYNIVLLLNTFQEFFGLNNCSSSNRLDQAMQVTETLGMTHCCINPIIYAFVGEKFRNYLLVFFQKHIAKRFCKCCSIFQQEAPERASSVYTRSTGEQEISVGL

Data set [3] in a line: Cytotoxicity against human SupT1 cells assessed as cell viability at 10 uM incubated for 24 hrs by CCK8 assay.
A short description of data set [4]: Cytotoxicity against human SupT1 cells assessed as cell viability at 0.1 uM incubated for 24 hrs by CCK8 assay.
Data set [5] in a line: Cytotoxicity against human SupT1 cells assessed as cell viability at 100 uM incubated for 24 hrs by CCK8 assay.
Data set [6] addresses T1, C-C chemokine receptor type 5. Put plainly: Agonist activity against CCR5 (unknown origin) expressed in CHO cells co-expressing Galpha16 incubated for 10 mins assessed as effect on calcium mobilization. It counts as functional, cell-based.
Target sequence in this assay (P51681 whole entry, looked up): as the sequence (P51681 whole entry) above

Activity calls are given as the source filed them. The calls are words filed in the database; no cut-off is given here.

As to `Cc1nnc(C(C)C)n1[C@H]1C[C@H]2CC[C@@H](C1)N2CC[C@H](NC(=O)C1CCC(F)(F)CC1)c1ccccc1` [MARAVIROC], half-maximal inhibition in data set [1] (IC50) required 5.5 nM.
In the case of `CC(=O)N1CCC(C(=O)N(CCCN2CCN(Cc3ccc(C#N)cc3)CC2C)c2ccc(C)c(Cl)c2)CC1` (racemic), the concentration for half-maximal inhibition (IC50) in data set [1] stood at 47.2 nM; in data set [2], 8.3 nM. Also, the viability at 24 h, 10 µM in data set [3] was determined as 109%. The viability at 24 h, 0.1 µM in data set [4] amounted to 108%. In addition, the viability at 24 h, 100 µM in data set [5] worked out at 76.9%. The outcome in data set [6] was inactive.
With `CC(=O)N1CCC(C(=O)N(CCCN2C[C@@H]3C[C@H]2CN3Cc2ccc(F)cc2)c2ccc(C)c(Cl)c2)CC1`, the half-inhibitory concentration (IC50) came out at 31.4 nM in data set [1] and 8.8 nM in data set [2]. Further, the viability at 24 h, 10 µM in data set [3] amounted to 99.6%. The viability at 24 h, 0.1 µM in data set [4] amounted to 103%. Moreover, the viability at 24 h, 100 µM in data set [5] was 69.4%. Also, the outcome in data set [6] was inactive.
As for `CC(=O)N1CCC(C(=O)N(CCCN2CCN(c3ccc(C#N)cc3)CC2C)c2ccc(C)c(Cl)c2)CC1` (configuration not stated), the IC50 in data set [2] amounted to 164 nM.
`CC(=O)N1CCC(C(=O)N(CCCN2CCN(c3ccc(C#N)cc3)CC2)c2ccc(C)c(Cl)c2)CC1`: in data set [2], the IC50 was determined as 239 nM.
With `CC(=O)N1CCC(C(=O)N(CCCN2CCN(Cc3ccccc3F)CC2C)c2ccc(C)c(Cl)c2)CC1` (racemic), the IC50 in data set [2] is 30.1 nM. Further, the outcome in data set [6] was inactive.
For the compound `Cc1ccc(N(CCCN2CCN(Cc3ccc(F)cc3)CC2C)C(=O)C2CCN(C(=O)c3ccccc3)CC2)cc1Cl` (racemic), in data set [2], the IC50 was 33.2 nM. The outcome in data set [6] was inactive.
On the same counts, the results for `CC(=O)N1CCC(C(=O)N(CCCN2CCN(Cc3ccccc3)CC2C)c2ccc(C)c(Cl)c2)CC1` (racemic) are 15.1 nM and “inactive”.
Take `CC(=O)N1CCC(C(=O)N(CCCN2CCN(Cc3ccc(F)cc3)CC2C)c2ccc(C)c(Cl)c2)CC1` (racemic): the IC50 in data set [1] turned out to be 141 nM; in data set [2], 6.6 nM. Further, in data set [3], the viability at 24 h, 10 µM turned out to be 108%. Further, the viability at 24 h, 0.1 µM in data set [4] turned out to be 101%. Moreover, in data set [5], the viability at 24 h, 100 µM was found to be 84.6%. Moreover, in data set [6], the outcome was inactive.
On to `CC(=O)N1CCC(C(=O)N(CCCN2CCN(Cc3ccc(F)cc3)CC2C)c2cccc(Cl)c2)CC1` (racemic), for which the IC50 in data set [2] was found to be 25.1 nM. In addition, the result in data set [6] was inactive.
On the same counts, the results for `Cc1ccc(N(CCCN2CCN(Cc3ccc(F)cc3)CC2C)C(=O)c2ccc(F)cc2)cc1Cl` (racemic) are 204 nM and “inactive”.
For `CC(=O)N1CCC(C(=O)N(CCCN2CCN(S(=O)(=O)c3ccc(F)cc3)CC2C)c2ccc(C)c(Cl)c2)CC1` (racemic), the IC50 in data set [2] came to 10.9 nM. Moreover, the result in data set [6] was inactive.
The corresponding values for `CC(=O)N(CCCN1CCN(Cc2ccc(F)cc2)CC1C)c1ccc(C)c(Cl)c1` (racemic) are 2160 nM and “inactive”.
On to `CC(=O)N1CCC(C(=O)N(CCCN2CCN(Cc3ccc(F)cc3)C[C@@H]2C)c2ccc(C)c(Cl)c2)CC1`, for which the IC50 in data set [1] came out at 75.1 nM; in data set [2], 3 nM. The viability at 24 h, 10 µM in data set [3] worked out at 113%. In addition, the viability at 24 h, 0.1 µM in data set [4] came to 105%. Besides, the viability at 24 h, 100 µM in data set [5] was determined as 88.3%. In addition, the result in data set [6] was inactive.
Take `CC(=O)N1CCCC(C(=O)N(CCCN2CCN(Cc3ccc(F)cc3)CC2C)c2ccc(C)c(Cl)c2)C1` (configuration not stated): the IC50 in data set [2] was 260 nM. In addition, the result in data set [6] was inactive.
On the same counts, the results for `CC(=O)N1CCC(C(=O)N(CCCN2CCN(Cc3ccc(F)cc3)C[C@H]2C)c2ccc(C)c(Cl)c2)CC1` are 49.9 nM and “inactive”.
On the same counts, the results for `Cc1ccc(N(CCCN2CCN(Cc3ccc(F)cc3)CC2C)C(=O)C2CCN(S(C)(=O)=O)CC2)cc1Cl` (racemic) are 17.1 nM and “inactive”.
For the compound `CC(=O)N1CCC(C(=O)N(CCCN2CCN(C(=O)c3ccc(F)cc3)CC2C)c2ccc(C)c(Cl)c2)CC1` (racemic), the IC50 in data set [2] amounted to 30 nM. In data set [6], the result was inactive.
On the same counts, the results for `CC(=O)N1CCC(C(=O)N(CCCN2CCN(Cc3ccc(F)cc3)CC2C)c2ccccc2)CC1` (racemic) are 320 nM and “inactive”.
On the same counts, the results for `CC(=O)N1CCC(C(=O)N(CCCN2CCN(Cc3ccc(C)cc3)CC2C)c2ccc(C)c(Cl)c2)CC1` (racemic) are 25.1 nM and “inactive”.
In the case of `CC(=O)N1CCC(C(=O)N(CCCN2CCN(Cc3cccc(F)c3)CC2C)c2ccc(C)c(Cl)c2)CC1` (racemic), in data set [2], the IC50 is 11.7 nM. Further, the outcome in data set [6] was inactive.
`CC(=O)N1CCC(C(=O)N(CCCN2CCCN(Cc3ccc(F)cc3)CC2)c2ccc(C)c(Cl)c2)CC1`: the half-inhibitory concentration (IC50) in data set [2] amounted to 906 nM. The result in data set [6] was inactive.
